Laboratory results as given in ChEMBL document CHEMBL4270638, “Sulfonyl-containing phenyl-pyrrolyl pentane analogues: Novel non-secosteroidal vitamin D receptor modulators with favorable physicochemical properties, pharmacokinetic properties and anti-tumor activity” (Eur J Med Chem, 2018).
In brackets after ≈: the same amount, converted by molar mass. Activity calls are given as the source filed them. The calls are words filed in the database; no cut-off is given here.

What was measured:
BXPC-3 = assay: Antiproliferative activity against human BxPC3 cells after 24 hrs by MTT assay; format: functional, cell-based; details: BXPC-3, 24 h
MCF7 [1] = assay: Antiproliferative activity against human MCF7 cells after 24 hrs by MTT assay; format: functional, cell-based; details: MCF7, 24 h
PC-3 = assay: Antiproliferative activity against human PC3 cells after 24 hrs by MTT assay; format: functional, cell-based; details: PC-3, 24 h
Vitamin D3 receptor = target: T1, Vitamin D3 receptor (Homo sapiens, UniProt P11473); assay: Displacement of fluormone VDR red from human full-length VDR after 4 hrs by fluorescence polarization assay
T1 sequence (P11473 whole entry): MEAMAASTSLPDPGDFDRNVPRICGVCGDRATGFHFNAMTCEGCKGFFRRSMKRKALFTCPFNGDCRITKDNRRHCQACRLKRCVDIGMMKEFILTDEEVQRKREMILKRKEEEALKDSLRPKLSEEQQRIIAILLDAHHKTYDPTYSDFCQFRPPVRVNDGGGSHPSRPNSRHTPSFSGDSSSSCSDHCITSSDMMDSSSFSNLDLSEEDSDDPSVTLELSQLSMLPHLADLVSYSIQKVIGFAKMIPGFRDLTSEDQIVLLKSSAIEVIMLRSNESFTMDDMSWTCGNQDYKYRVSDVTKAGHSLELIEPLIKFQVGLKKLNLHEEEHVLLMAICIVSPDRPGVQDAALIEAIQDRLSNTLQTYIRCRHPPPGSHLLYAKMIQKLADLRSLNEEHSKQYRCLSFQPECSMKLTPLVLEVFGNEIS

MCF7 [2] = assay: Cell cycle arrest in human MCF7 cells expressing scrambled siRNA assessed as accumulation at G0/G1 phase at 1 uM after 24 hrs by propidium iodide staining based flow cytometry (reference value: 49.28%); format: functional
MCF7 [3] = assay: Cell cycle arrest in human MCF7 cells expressing scrambled siRNA assessed as accumulation at G2/M phase at 1 uM after 24 hrs by propidium iodide staining based flow cytometry (reference value: 19.6%); format: functional
MCF7 [4] = assay: Cell cycle arrest in human MCF7 cells expressing VDR siRNA assessed as accumulation at G0/G1 phase at 1 uM after 24 hrs by propidium iodide staining based flow cytometry (reference value: 49.17%); format: functional
MCF7 [5] = assay: Cell cycle arrest in human MCF7 cells expressing VDR siRNA assessed as accumulation at G2/M phase at 1 uM after 24 hrs by propidium iodide staining based flow cytometry (reference value: 17.57%); format: functional
MCF7 [6] = assay: Induction of apoptosis in human MCF7 cells expressing scrambled siRNA assessed as early apoptotic cells at 1 uM after 24 hrs by Annexin-V-FITC/propidium iodide staining based flow cytometry (reference value: 0.93%); format: functional
MCF7 [7] = assay: Induction of apoptosis in human MCF7 cells expressing scrambled siRNA assessed as late apoptotic cells at 1 uM after 24 hrs by Annexin-V-FITC/propidium iodide staining based flow cytometry (reference value: 0.98%); format: functional
MCF7 [8] = assay: Induction of apoptosis in human MCF7 cells expressing VDR siRNA assessed as live cells at 1 uM after 24 hrs by Annexin-V-FITC/propidium iodide staining based flow cytometry (reference value: 98.35%); format: functional
MCF7 [9] = assay: Induction of apoptosis in human MCF7 cells expressing VDR siRNA assessed as early apoptotic cells at 1 uM after 24 hrs by Annexin-V-FITC/propidium iodide staining based flow cytometry (reference value: 0.49%); format: functional
MCF7 [10] = assay: Induction of apoptosis in human MCF7 cells expressing VDR siRNA assessed as necrotic cells at 1 uM after 24 hrs by Annexin-V-FITC/propidium iodide staining based flow cytometry (reference value: 0.15%); format: functional
MCF7 [11] = assay: Induction of apoptosis in human MCF7 cells assessed as upregulation of p27 expression at 1 uM after 24 hrs by Western blot analysis; format: functional, cell-based
Method in brief: (§1)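 MCF-7 cells treated at 1 µM for 24 h. Lysates resolved by 10% SDS-PAGE and transferred to PVDF. Probed with rabbit anti-p21, anti-p27 and anti-Bax antibodies, with mouse anti-β-actin as loading control. HRP-conjugated secondary antibodies; bands detected on an infrared scanner.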

MCF7 [12] = assay: Induction of apoptosis in human MCF7 cells assessed as upregulation of Bax expression at 1 uM after 24 hrs by Western blot analysis; format: functional, cell-based; method in brief: as §1
[13] = Solubility of the compound in water at pH 7.4 by HPLC method; format: physicochemical
Method in brief: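 Aqueous solubility measured at pH 7.4, with samples quantified by HPLC.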

[14] = Half life in rat liver microsomes in presence of NADPH by HPLC method; format: ADME, microsome
Method in brief: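 Compounds incubated with rat liver microsomes plus NADPH. Remaining compound quantified by HPLC at 0, 5, 10, 20, 30, 45, 60 and 90 min, and half-life calculated.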

[15] = Half life in Sprague-Dawley rat at 5 mg/kg, iv by HPLC method; format: ADME, organism-based; details: in vivo
Method in brief: (§2)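 Male Sprague-Dawley rats, 180–220 g, n = 3 per group. Dosed iv at 5 mg/kg or ip at 20 mg/kg in ethanol/EL/saline (1:1:18). Plasma sampled at 0, 0.083, 0.167, 0.25, 0.5, 1, 2, 4, 8, 12 and 24 h and centrifuged 12000 rpm for 10 min. Plasma drug measured by HPLC; parameters by PK modelling; mean ± SD.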

[16] = Mean residence time in Sprague-Dawley rat at 5 mg/kg, iv by HPLC method; format: ADME, organism-based; details: in vivo; method in brief: as §2
[17] = Mean residence time in Sprague-Dawley rat at 20 mg/kg, ip by HPLC method; format: ADME, organism-based; details: in vivo; method in brief: as §2
[18] = Clearance in Sprague-Dawley rat at 20 mg/kg, ip by HPLC method; format: ADME, organism-based; details: in vivo; method in brief: as §2
Mus musculus [19] = assay: Toxicity in Balb/c nude mouse xenografted with human MCF7 cells assessed as effect on body weight at 10 mg/kg, ip administered three times a week for three weeks starting from day 7 after tumor cell inoculation; format: organism-based; details: in vivo
Method in brief: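 […] BALB/c-nu mice, 10 weeks old. 1×10^7 MCF-7 cells injected into the left fourth mammary fat pad; dosing began at about 50 mm3 tumour volume (day 7), n = 5 per group. Dosed ip at 10 mg/kg in ethanol/EL/saline 1:1:18, three times weekly for three weeks. Tumour volume by calipers = length × width² × 0.5; tumour weight and body weight recorded.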

MCF7 [20] = assay: Antitumor activity against human MCF7 cells xenografted in Balb/c nude mouse assessed as increase in p21 expression at 10 mg/kg, ip administered three times a week for three weeks starting from day 7 after tumor cell inoculation by immunohistochemical analysis; format: functional, organism-based
MCF7 [21] = assay: Antitumor activity against human MCF7 cells xenografted in Balb/c nude mouse assessed as increase in p27 expression at 10 mg/kg, ip administered three times a week for three weeks starting from day 7 after tumor cell inoculation by immunohistochemical analysis; format: functional, organism-based
MCF7 [22] = assay: Antitumor activity against human MCF7 cells xenografted in Balb/c nude mouse assessed as increase in Bax expression at 10 mg/kg, ip administered three times a week for three weeks starting from day 7 after tumor cell inoculation by immunohistochemical analysis; format: functional, organism-based
Mus musculus [23] = assay: Hypercalcemic effect in Balb/c nude mouse xenografted with human MCF7 cells assessed as effect on serum calcium level at 10 mg/kg, ip administered three times a week for three weeks starting from day 7 after tumor cell inoculation measured on day 27 (reference value: 0.6 umol/ml); format: ADME, organism-based; details: in vivo

Row | Structure (SMILES) | IC50 (BXPC-3) [µM] | IC50 (MCF7 [1]) [µM] | IC50 (PC-3) [µM] | IC50 (Vitamin D3 receptor) [nM] | Activity (MCF7 [2]) [%] | Activity (MCF7 [3]) [%] | Activity (MCF7 [4]) [%] | Activity (MCF7 [5]) [%] | Activity (MCF7 [6]) [%] | Activity (MCF7 [7]) [%] | Activity (MCF7 [8]) [%] | Activity (MCF7 [9]) [%] | Activity (MCF7 [10]) [%] | Activity (MCF7 [11]) | Activity (MCF7 [12]) | solubility [13] [µg/mL] | half-life [14] [min] | half-life [15] [min] | MRT [16] [h] | MRT [17] [h] | also measured
1 | CCN(CC)CCNC(=O)c1ccc(C(CC)(CC)c2ccc(OCSC)c(C)c2)n1CC | 5.13 | 5.16 | 4.01 | 89.1 | 55.26 | 15.96 | 50.3 | 16.01 | 1.31 | 3.65 | 97.35 | 0.47 | 0.51 | Active | Active | 74.6 (≈ 157 µM) | 57.3 | 283 | 8.08 | 15.7 | CL/F [18]: 16.5 mL/min; Activity (Mus musculus [19]): Non-Toxic; Activity (MCF7 [20]): Active; Activity (MCF7 [21]): Active; Activity (MCF7 [22]): Active; Activity (Mus musculus [23]): Non-Toxic
2 | CCN(CC)CCNC(=O)c1cc(C(CC)(CC)c2ccc(OCS(=O)(=O)c3ccccc3)c(C)c2)cn1CC | 4.69 | 2.03 | 6.08 | 125 | 55.96 | 13.22 | 50.69 | 19.02 | 1.21 | 3.37 | 97.48 | 0.7 | 0.25 | Active | Active | 85.3 (≈ 150 µM) | 59.2 | 396 | 9.72 | 11.9 | CL/F [18]: 27.7 mL/min; Activity (Mus musculus [19]): Non-Toxic; Activity (MCF7 [20]): Active; Activity (MCF7 [21]): Active; Activity (MCF7 [22]): Active; Activity (Mus musculus [23]): Non-Toxic
